Results on 6 molecules are retold here after ChEMBL document CHEMBL1145518, “Potent immune-modulating and anticancer effects of NKT cell stimulatory glycolipids” (2007).

The source made the active and inactive calls. No cut-off for these calls is given here.

Test [1] is described as follows: Induction of MCP1 secretion in human CD161+ CD3+ NKT cells at 10 ug/ml after 18 hrs relative to basal level. The test is classed as functional. In outline: (§1)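 Human Vα24i NKT cell lines were expanded for 10 days on irradiated (3,000 rad) autologous immature DCs with 10 units/ml IL-2. The cells (1 × 10^5) were cocultured with 5 × 10^4 irradiated immature CD14+ DCs plus glycolipid at 10 μg/ml. Supernatants were collected at 18 h and read on a 22-plex Luminex bead panel. Triplicates, mean ± SD.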

Test [2] can be described thus: Induction of IL6 secretion in human CD161+ CD3+ NKT cells at 10 ug/ml after 18 hrs relative to basal level. Format: functional. In outline:
as §1

The nature of test [3]: Induction of MIPalpha secretion in human CD161+ CD3+ NKT cells at 10 ug/ml after 18 hrs relative to basal level. Format: functional. The method, boiled down: as §1
A short description of test [4]: Induction of IL2 secretion in human CD161+ CD3+ NKT cells at 10 ug/ml after 18 hrs relative to basal level. The test is classed as functional. In outline: as §1
Test [5] is described as follows: Induction of TNFalpha secretion in human CD161+ CD3+ NKT cells at 10 ug/ml after 18 hrs relative to basal level. The test is classed as functional. The method, boiled down: as §1
Test [6] in a line: Induction of IL12p70 secretion in human CD161+ CD3+ NKT cells at 10 ug/ml after 18 hrs relative to basal level. The test is classed as functional. The method, boiled down: as §1
Test [7] is described as follows: Induction of IL4 secretion in human CD161+ CD3+ NKT cells at 10 ug/ml after 18 hrs relative to basal level. Format: functional. In outline: as §1
Test [8] can be described thus: Induction of IL15 secretion in human CD161+ CD3+ NKT cells at 10 ug/ml after 18 hrs relative to basal level. The test is classed as functional. The method, boiled down:
as §1

Test [9] in a line: Induction of GM-CSF secretion in human CD161+ CD3+ NKT cells at 10 ug/ml after 18 hrs relative to basal level. Format: functional. The method, boiled down:
as §1

Test [10] can be described thus: Induction of IL8 secretion in human CD161+ CD3+ NKT cells at 10 ug/ml after 18 hrs relative to basal level. The test is classed as functional. The method, boiled down:
as §1

The nature of test [11]: Induction of IFN-gamma secretion in human CD161+ CD3+ NKT cells at 10 ug/ml after 18 hrs relative to basal level. The test is classed as functional. The method, boiled down: as §1
A short description of test [12]: Induction of IL3 secretion in human CD161+ CD3+ NKT cells at 10 ug/ml after 18 hrs relative to basal level. Format: functional. In outline:
as §1

The nature of test [13]: Induction of IL13 secretion in human CD161+ CD3+ NKT cells at 10 ug/ml after 18 hrs relative to basal level. Format: functional. In outline:
as §1

Test [14] is described as follows: Induction of IL10 secretion in human CD161+ CD3+ NKT cells at 10 ug/ml after 18 hrs relative to basal level. Format: functional. In outline:
as §1

A short description of test [15]: Induction of IL12p40 secretion in human CD161+ CD3+ NKT cells at 10 ug/ml after 18 hrs relative to basal level. The test is classed as functional. In outline:
as §1

A short description of test [16]: Induction of RANTES secretion in human CD161+ CD3+ NKT cells at 10 ug/ml after 18 hrs relative to basal level. Format: functional. In outline:
as §1

A further test has as its system NKT. Briefly: Stimulation of cell expansion of human invariant CD161+/ Valpha24+/ CD56+/ CD3+ NKT cells by flow cytometry method. The test is classed as functional, cell-based. In outline:
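CD56+ NK/NKT mixtures (2 × 10^6) were isolated from human leukopaks with anti-CD56 microbeads. They were cocultured with 4 × 10^5 autologous immature CD14+ DCs pulsed with glycolipid at 3 μg/ml, or with 0.3% DMSO, on day 2 for 18 h. Suspension cells were then transferred and kept in 100 units/ml IL-2 with fresh medium every 3 days. On day 9, CD161+/Vα24TCR+ cells were gated by flow cytometry and total Vα24i NKT cells counted. Triplicates, mean ± SD.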

The test system of a further test is 4T1. As to the kind of experiment: Antitumor activity in mouse 4T1 cells xenografted BALB/c mouse assessed as suppression of tumor growth at 2 ug, iv. Format: functional, cell-based. In outline:
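BALB/c mice (n = 6) were inoculated s.c. with 4T1 breast cancer cells. From day 3 they were treated i.v. with glycolipid or vehicle twice weekly for 4 weeks. Tumor volume was recorded every 3 days for 1 month, and survival was monitored up to 54 days.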

The subject of another test is TC1. Briefly: Antitumor activity in TC1 cells xenografted C57BL/6 mouse assessed as suppression of tumor growth at 2 ug, iv. The test is classed as functional, cell-based. The method, boiled down:
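C57BL/6 mice (n = 5/group) were inoculated i.v. with TC-1 lung cancer cells. They were then treated i.v. with 2 μg glycolipid per mouse, or 100 μl of 1% DMSO, twice weekly for 4 weeks. Kaplan–Meier survival and body weight were followed, with tumor-free mice as an additional control.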

Turning to `CCCCCCCCCCCCCCCCCCCCCCCCCC(=O)N[C@@H](CO[C@@H]1O[C@H](CO)[C@H](O)[C@H](OS(=O)(=O)[O-])[C@H]1O)[C@H](O)[C@H](O)CCCCCCCCCCCCCC.[Na+]`, the Activity stood at 1.5 in test [1]; 1.9 in test [2]; 3.2 in test [3]; 1.6 in test [4]; 3.7 in test [5]; 1.6 in [6]. Moreover, the Activity is listed as 2.9 in test [7]; 2.2 in test [8]; 4.1 in test [9]; 1.9 in [10]; 2.2 in test [11]; 2.3 in [12]. For the same molecule, the Activity in [13] is on record as 2.4; in test [14], 1.8; in test [15], 1.8; in [16], 1.5.

Consider `CCCCCCCCCCCCCC[C@@H](O)[C@@H](O)[C@H](CO[C@H]1O[C@H](CO)[C@H](O)[C@H](O)[C@H]1O)NC(=O)CCc1ccc(CC(C)C)cc1`, for which the Activity in [1] was determined as 0.9; in [2] it was 2.1; in [3] it was 2.8; in test [4], 1.3; in [5], 1.9; in [6], 1.8. For the same molecule, the Activity in test [7] came out at 2.2; in test [8], 2.2; in [9], 3.8; in test [10] it was 5.5; in test [11], 1.9; in test [12] it was 1.9. The Activity in test [13] was 1.4; in [14], 2.2; in [15], 1.8; in test [16], 1.3. Further, the outcome with NKT was Active.

As for `CCCCCCCCCCCCCC[C@@H](O)[C@@H](O)[C@H](CO[C@H]1O[C@H](CO)[C@H](O)[C@H](O)[C@H]1O)NC(=O)CCc1ccc(C(F)(F)F)cc1`, the Activity was 1.4 in [1]; 2.3 in test [2]; 3.4 in test [3]; 1.5 in test [4]; 3.3 in test [5]; 1.7 in test [6]. Moreover, the Activity in [7] stood at 2.4; in [8], 2.1; in [9] it was 3.5; in [10], 2.4; in test [11], 2.8; in test [12], 1.6. In addition, the Activity is recorded as 2.1 in test [13], 1.7 in test [14], 1.9 in test [15] and 1.7 in test [16].

As for `CCCCCCCCCCCCCCCCCCCCCCCCCC(=O)N[C@@H](CS[C@H]1O[C@H](CO)[C@H](O)[C@H](O)[C@H]1O)[C@H](O)[C@H](O)CCCCCCCCCCCCCC`, the Activity in test [1] was found to be 1.4; in test [2], 1.5; in test [3], 1.5; in [4], 1.2; in [5], 2.5; in [6], 1. The Activity in test [7] was determined as 2.1; in test [8], 1.8; in test [9] it was 1.6; in test [10], 1.9; in test [11] it was 1.3; in test [12], 1.1. Besides, the Activity in test [13] is recorded as 1.6; in test [14], 0.6; in test [15], 1.7; in [16], 1.5.

Regarding `CCCCCCCCCCCCCC[C@@H](O)[C@@H](O)[C@H](CO[C@H]1O[C@H](CO)[C@H](O)[C@H](O)[C@H]1O)NC(=O)CCCCCCCCCc1ccccc1`, the outcome in the test on 4T1, in the test with NKT and in the test on TC1 was Active. In addition, the Activity in test [1] worked out at 1.5; in test [2] it was 1.6; in test [3], 3.4; in test [4] it was 3.4; in test [5], 5.6; in test [6] it was 2.3. For the same molecule, the Activity in test [7] was 3.2; in test [8], 2.3; in test [9], 3.4; in test [10] it was 2.2; in test [11], 4.2; in test [12], 1.8. Further, the Activity came out at 1.6 in test [13], 1.4 in [14], 1.4 in test [15] and 2.1 in test [16].

`CCCCCCCCCCCCCC[C@@H](O)[C@@H](O)[C@H](CO[C@H]1O[C@H](CO)[C@H](O)[C@H](O)[C@H]1O)NC(=O)CCCc1ccccc1`: the Activity in [1] is 1; in [2], 1.6; in test [3] it was 3.2; in test [4], 1.4; in test [5] it was 3.3; in test [6], 1.2. Also, the Activity in [7] is given as 1.9; in [8] it was 2.2; in test [9] it was 2.8; in [10] it was 1.6; in test [11], 2.1; in test [12], 1.8. In addition, the Activity in [13] was determined as 1.6; in test [14], 1.3; in test [15] it was 1.4; in test [16] it was 1.5.
